Experimental data taken from paper PMC9150435 (Nature, 2021).
Changes are numbered by the printed parent chain. Each block holds one molecule with its values, some of them ahead of it.

Tests used:
MRGPRX2 mutants [1] = molecular target: T1, MRGPRX2 mutants (Homo sapiens, UniProt Q96LB1, I135A); test: BRET2 Gq activation, MRGPRX2 mutants; type: cell-based; details: MRGPRX2 I135(ICL2)A
T1 sequence (Q96LB1 1-330 I135A): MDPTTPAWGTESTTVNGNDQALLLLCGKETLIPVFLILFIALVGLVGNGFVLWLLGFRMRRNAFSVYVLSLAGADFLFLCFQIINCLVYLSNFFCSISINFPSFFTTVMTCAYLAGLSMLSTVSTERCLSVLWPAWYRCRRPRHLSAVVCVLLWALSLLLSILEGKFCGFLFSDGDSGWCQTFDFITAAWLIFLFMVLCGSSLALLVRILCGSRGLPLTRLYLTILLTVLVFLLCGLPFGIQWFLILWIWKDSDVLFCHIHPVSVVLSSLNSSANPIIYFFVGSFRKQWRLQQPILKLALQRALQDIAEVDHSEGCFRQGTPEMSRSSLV

MRGPRX2 mutants [2] = molecular target: T2, MRGPRX2 mutants (Homo sapiens, UniProt Q96LB1, F170A); test: BRET2 Gq activation, MRGPRX2 mutants; type: cell-based; details: MRGPRX2 F170(ECL2)A
T2 sequence (Q96LB1 1-330 F170A): T1 sequence (Q96LB1 1-330 I135A) with A135I, F170A

MRGPRX2 mutants [3] = molecular target: T3, MRGPRX2 mutants (Homo sapiens, UniProt Q96LB1, W243A); test: BRET2 Gq activation, MRGPRX2 mutants; type: cell-based; details: MRGPRX2 W243A
T3 sequence (Q96LB1 1-330 W243A): T1 sequence (Q96LB1 1-330 I135A) with A135I, W243A

MRGPRX2 mutants [4] = molecular target: T1, MRGPRX2 mutants; test: BRET2 Gi1 activation, MRGPRX2 mutants; type: cell-based; details: MRGPRX2 I135(ICL2)A
MRGPRX2 mutants [5] = test: BRET2 Gi1 activation, MRGPRX2 mutants; type: cell-based, human; details: MRGPRX2 R214A, L216A
MRGPRX2 mutants [6] = test: BRET2 Gq activation, MRGPRX2 mutants; type: cell-based, human
MRGPRX4 [7] = details: previously identified; cited from earlier work
MRGPRX4 Leu83Ser = MRGPRX4 Leu83Ser (Homo sapiens, UniProt Q96LA9, L83S); test: Agonist potency at MRGPRX4 Leu83Ser variant; type: cell-based
Sequence of MRGPRX4 Leu83Ser (Q96LA9 whole entry L83S): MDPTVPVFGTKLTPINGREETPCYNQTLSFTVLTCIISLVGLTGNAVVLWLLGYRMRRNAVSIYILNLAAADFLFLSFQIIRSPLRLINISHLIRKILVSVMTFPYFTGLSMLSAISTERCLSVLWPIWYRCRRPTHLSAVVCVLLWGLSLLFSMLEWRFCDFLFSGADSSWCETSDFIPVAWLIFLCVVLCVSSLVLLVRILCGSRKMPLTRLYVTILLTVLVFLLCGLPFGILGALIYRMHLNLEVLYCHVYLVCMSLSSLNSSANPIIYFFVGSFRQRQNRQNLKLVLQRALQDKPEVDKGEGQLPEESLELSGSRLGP

MRGPRX4 mutants [8] = molecular target: MRGPRX4 mutants (Homo sapiens, UniProt Q96LA9, Y130A); test: BRET2 Gq activation, MRGPRX4 mutants; type: cell-based; details: MRGPRX4 Y130(ICL2)A
Sequence of MRGPRX4 mutants (Homo sapiens, UniProt Q96LA9, Y130A) (Q96LA9 whole entry Y130A): as the sequence (Q96LA9 whole entry L83S) above, with S83L, Y130A counted along it

MRGPRX4 mutants [9] = test: BRET2 Gq activation, MRGPRX4 mutants; type: cell-based, human; details: MRGPRX4 pocket mutants
MRGPRX1 = MRGPRX1 (Homo sapiens, UniProt Q96LB2); test: PRESTO-Tango single-point and concentration-response assay at MRGPRX1; type: cell-based
Sequence of MRGPRX1 (Q96LB2 whole entry): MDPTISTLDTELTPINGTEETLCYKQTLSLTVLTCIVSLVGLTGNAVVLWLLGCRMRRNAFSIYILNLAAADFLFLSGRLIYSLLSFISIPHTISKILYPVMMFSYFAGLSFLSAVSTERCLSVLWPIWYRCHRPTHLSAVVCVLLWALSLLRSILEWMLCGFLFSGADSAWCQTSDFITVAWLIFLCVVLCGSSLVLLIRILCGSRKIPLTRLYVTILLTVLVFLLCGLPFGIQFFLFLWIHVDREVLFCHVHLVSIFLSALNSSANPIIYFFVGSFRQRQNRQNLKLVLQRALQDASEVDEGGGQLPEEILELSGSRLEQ
How it was run: (§1)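 HTLA cells in DMEM + 1% dialyzed FBS were PEI-transfected in-plate with PRESTO-Tango receptor DNA (17 ng/well). After overnight culture, test compound at 3 μM final was added for 18–20 h without medium change. Luminescence read 20 min after Bright-Glo. Assay control: D2 receptor with 0.1 mM quinpirole. Output is fold over basal RLU (n=4 technical replicates); receptors exceeding 3-fold basal were repeated as full dose–response.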

MRGPRX4 [10] = molecular target: MRGPRX4 (Homo sapiens, UniProt Q96LA9); test: FLIPR Ca2+ assay, agonist mode, MRGPRX4 stable cells; type: cell-based; details: read-out: EC50, MRGPRX4 agonist
Sequence of MRGPRX4 (Homo sapiens, UniProt Q96LA9) (Q96LA9 whole entry): as the sequence (Q96LA9 whole entry L83S) above, with S83L counted along it

[11] = test system: Kir6.2/SUR1 potassium channel; test: Whole-cell electrophysiology, Kir6.2/SUR1 current inhibition in HEK293 cells; type: cell-based, human
320 GPCRs = test: PRESTO-Tango GPCRome screening; type: cell-based; details: 3 μM
How it was run: as §1

effect of I135A mutation on stimulated Gq activation (MRGPRX2 mutants [1]): greatly reduced | effect of F170A mutation on agonist stimulated Gq activation (MRGPRX2 mutants [2]): reduced the potency | effect of W243A mutation on agonist stimulated Gq activation (MRGPRX2 mutants [3]): abolished the activity | effect of I135A mutation on stimulated Gi1 activation (MRGPRX2 mutants [4]): attenuate
Molecule: cortistatin-14 (PCKNFFWKTFSSCK)
effect of ICL3 mutations R214A and L216A on stimulated Gi1 activation (MRGPRX2 mutants [5]): impairs

effect of I135A mutation on stimulated Gq activation (MRGPRX2 mutants [1]): greatly reduced | effect of I135A mutation on stimulated Gi1 activation (MRGPRX2 mutants [4]): attenuate
Molecule: CN(C)[C@@H]1CCN(c2cc(-c3ccccc3)nc3ccnn23)C1 [(R)-ZINC-3573]
effect of D184A and E164A substitutions on agonist stimulated Gq activation (MRGPRX2 mutants [6]; MRGPRX2 D184A, E164A): impaired the efficacy | effect of most alanine mutations in the (R)-ZINC-3573 pocket (MRGPRX2 mutants [6]; MRGPRX2 pocket alanine mutants): greatly reduced the efficacy | effect of ICL3 mutations R214A and L216A on stimulated Gi1 activation (MRGPRX2 mutants [5]): impairs

effect of Leu83Ser mutation on agonist potency (MRGPRX4 Leu83Ser): greatly attenuated the potency
Molecule: CC(C)[C@H]1CC[C@H](C(=O)N[C@H](Cc2ccccc2)C(=O)O)CC1 [nateglinide]
MRGPRX4 agonist potency (MRGPRX4 [7]): low micromolar agonist

effect of Y130A mutation on agonist potency (MRGPRX4 mutants [8]): reduced the agonist potency | activity against MRGPRX1 in concentration-response assay (MRGPRX1; full dose-response repeat): not replicated | activity at MRGPRX1, fold of basal levels of relative luminescence units (MRGPRX1; single-point assay, 3 μM): more than 3 fold | EC50 (MRGPRX4 [10]): 150 nM | effect of Leu83Ser mutation on agonist potency (MRGPRX4 Leu83Ser): greatly attenuated the potency
Molecule: C[C@]12CC3CC(C(=O)N[C@H](Cc4ccccc4)C(=O)O)(C1)C[C@@](C)(C3)C2 [MS47134]
effect of most mutations surrounding MS47134 on potency (MRGPRX4 mutants [9]): greatly affected its potency | selectivity over Kir6.2/SUR1 channel compared to nateglinide [11]: higher selectivity | improved selectivity for MRGPRX4 over the Kir6.2/SUR1 potassium channel ([11]; MRGPRX4 FLIPR vs Kir6.2/SUR1 current inhibition): 47 fold | off-target agonist or antagonist activity across GPCRome (320 GPCRs): activity only at MRGPRX4 and MRGPRX1
